Results from ChEMBL document CHEMBL1125014, “Synthesis and structure-activity relationships of new 9-N-alkyl derivatives of 9(S)-erythromycylamine” (1990).
≈ marks a conversion by molar mass, not a printed value.

Experiments:
Format in all cases: functional
Haemophilus influenzae [1] = assay: MIC value was measured against haemophilus influenzae CL
Staphylococcus aureus [2] = assay: MIC value measured against staphylococcus aureus X1
Enterococcus faecalis [3] = assay: MIC value was measured against streptococcus faecalis.
Streptococcus pyogenes [4] = assay: MIC value measured against streptococcus pyogenes C203
[5] = system: Staphylococcus epidermidis; assay: microbe, parasite or virus in culture
Haemophilus influenzae [6] = assay: MIC value was measured against haemophilus influenzae.
How it was run: (§1)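 Susceptibility determined by standard agar-dilution method against a panel of bacterial strains.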

Staphylococcus aureus [7] = assay: Effective dose against mice infected with Staphylococcus aureus after peroral administration (in vivo); conditions: in Mus musculus, po
Streptococcus pneumoniae [8] = assay: Effective dose against mice infected with streptococcus pneumoniae after peroral administration (in vivo); conditions: in Mus musculus, po
Streptococcus pyogenes [9] = assay: Effective dose against mice infected with streptococcus pyogenes after peroral administration (in vivo); conditions: in Mus musculus, po
Bacteria [10] = assay: MIC value was measured against streptococcus pyogenes.; how it was run: as §1
Bacteria [11] = assay: MIC value was measured against staphylococcus epidermidis.; how it was run: as §1
Streptococcus pneumoniae [12] = assay: MIC value was measured against streptococcus pneumoniae park1; how it was run: as §1
Enterococcus faecalis [13] = assay: MIC value was measured against streptococcus faecalis X66; how it was run: as §1
Streptococcus pneumoniae [14] = assay: MIC value measured against streptococcus pneumoniae Park1
Mus musculus [15] = assay: ED50 value was measured by sc administration against streptococcus pyogenes infection in mice (in vivo, in experiment 1)
How it was run: (§2)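 Infected mice were dosed orally or subcutaneously at 1 and 5 h postinfection, 0.25 mL of antibiotic solution in 10% aqueous ethanol per dose. Tartaric acid was added where needed for solubility. Several dose concentrations were tested to give the ED50.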

Mus musculus [16] = assay: ED50 value was measured by sc administration against streptococcus pyogenes infection in mice (in vivo, in experiment 2); how it was run: as §2
Mus musculus [17] = assay: ED50 value was measured by po administration against streptococcus pyogenes infection in mice (in vivo, in experiment 1); how it was run: as §2
Mus musculus [18] = assay: ED50 value was measured by po administration against streptococcus pyogenes infection in mice (in vivo, in experiment 2); how it was run: as §2
Mus musculus [19] = assay: ED50 value was measured by sc administration against staphylococcus aureus infection in mice (in vivo, in experiment 1); how it was run: as §2
Mus musculus [20] = assay: ED50 value was measured by sc administration against staphylococcus aureus infection in mice (in vivo, in experiment 2); how it was run: as §2
Mus musculus [21] = assay: ED50 value was measured by sc administration against streptococcus pneumoniae infection in mice (in vivo, in experiment 1); how it was run: as §2
Mus musculus [22] = assay: ED50 value was measured by sc administration against streptococcus pneumoniae infection in mice (in vivo, in experiment 2); how it was run: as §2
Mus musculus [23] = assay: ED50 value was measured by po administration against staphylococcus aureus infection in mice (in vivo, in experiment 1); how it was run: as §2
Mus musculus [24] = assay: ED50 value was measured by po administration against streptococcus pneumoniae infection in mice (in vivo, in experiment 1); how it was run: as §2
Mus musculus [25] = assay: ED50 value was measured by po administration against streptococcus pneumoniae infection in mice (in vivo, in experiment 2); how it was run: as §2
Mus musculus [26] = assay: ED50 value was measured by po administration against staphylococcus aureus infection in mice (in vivo, in experiment 2); how it was run: as §2

CC[C@H]1OC(=O)[C@H](C)[C@@H](OC2CC(C)(OC)C(O)C(C)O2)[C@H](C)[C@@H](OC2OC(C)CC(N(C)C)C2O)[C@](C)(O)C[C@@H](C)[C@@H](N)[C@H](C)[C@@H](O)[C@H]1C (some centres not stated)
MIC (Haemophilus influenzae [1]): 16 µg/mL (≈ 22.3 µM)
MIC (Staphylococcus aureus [2]): 2 µg/mL (≈ 2.78 µM)
MIC (Enterococcus faecalis [3]): 1 µg/mL (≈ 1.39 µM)
MIC (Streptococcus pyogenes [4]): 0.25 µg/mL (≈ 0.348 µM)
MIC [5]: 1 µg/mL (≈ 1.39 µM)

CCCCC/C=C/CCCN[C@@H]1[C@H](C)[C@@H](O)[C@](C)(O)[C@@H](CC)OC(=O)[C@H](C)[C@@H](OC2CC(C)(OC)C(O)C(C)O2)[C@H](C)[C@@H](OC2OC(C)CC(N(C)C)C2O)[C@](C)(O)C[C@H]1C (some centres not stated)
MIC (Haemophilus influenzae [6]): 2 µg/mL (≈ 2.29 µM)
MIC (Haemophilus influenzae [1]): 2 µg/mL (≈ 2.29 µM)
MIC (Staphylococcus aureus [2]): 0.5 µg/mL (≈ 0.573 µM)
MIC (Enterococcus faecalis [3]): 0.12 µg/mL (≈ 0.137 µM)
MIC (Streptococcus pyogenes [4]): 0.008 µg/mL (≈ 0.00916 µM)
MIC [5]: 0.25 µg/mL (≈ 0.286 µM)

CC[C@H]1OC(=O)[C@H](C)[C@@H](OC2CC(C)(OC)C(O)C(C)O2)[C@H](C)[C@@H](OC2OC(C)CC(N(C)C)C2O)[C@](C)(O)C[C@@H](C)[C@H](N2CCCCC2)[C@H](C)[C@@H](O)[C@]1(C)O (some centres not stated)
MIC (Haemophilus influenzae [6]): 2 µg/mL (≈ 2.49 µM)
MIC (Haemophilus influenzae [1]): 2 µg/mL (≈ 2.49 µM)
ED50 (Staphylococcus aureus [7]): > 44 mg/kg
ED50 (Streptococcus pneumoniae [8]): 21 mg/kg
ED50 (Streptococcus pyogenes [9]): 24 mg/kg
MIC (Staphylococcus aureus [2]): 16 µg/mL (≈ 19.9 µM)
MIC (Bacteria [10]): 1 µg/mL (≈ 1.25 µM)
MIC (Bacteria [11]): 8 µg/mL (≈ 9.96 µM)

CC[C@H]1OC(=O)[C@H](C)[C@@H](OC2CC(C)(OC)C(O)C(C)O2)[C@H](C)[C@@H](OC2OC(C)CC(N(C)C)C2O)[C@](C)(O)C[C@@H](C)[C@H](NCCCc2ccccc2)[C@H](C)[C@@H](O)[C@]1(C)O (some centres not stated)
MIC (Haemophilus influenzae [1]): 2 µg/mL (≈ 2.34 µM)
ED50 (Staphylococcus aureus [7]): 37 mg/kg
ED50 (Streptococcus pneumoniae [8]): 17 mg/kg
ED50 (Streptococcus pyogenes [9]): 14 mg/kg
MIC (Streptococcus pneumoniae [12]): 0.015 µg/mL (≈ 0.0176 µM)
MIC (Staphylococcus aureus [2]): 1 µg/mL (≈ 1.17 µM)
MIC (Enterococcus faecalis [13]): 0.06 µg/mL (≈ 0.0703 µM)
MIC (Streptococcus pyogenes [4]): 0.015 µg/mL (≈ 0.0176 µM)
MIC [5]: 0.5 µg/mL (≈ 0.586 µM)

CC[C@H]1OC(=O)[C@H](C)[C@@H](OC2CC(C)(OC)C(O)C(C)O2)[C@H](C)[C@@H](OC2OC(C)CC(N(C)C)C2O)[C@](C)(O)C[C@@H](C)/C(=N\O)[C@H](C)[C@@H](O)[C@H]1C (some centres not stated)
MIC (Haemophilus influenzae [1]): 1 µg/mL (≈ 1.36 µM)
MIC (Streptococcus pneumoniae [14]): 0.008 µg/mL (≈ 0.0109 µM)
MIC (Staphylococcus aureus [2]): 0.5 µg/mL (≈ 0.682 µM)
MIC (Enterococcus faecalis [3]): 1 µg/mL (≈ 1.36 µM)
MIC (Streptococcus pyogenes [4]): 0.015 µg/mL (≈ 0.0205 µM)
MIC [5]: 0.25 µg/mL (≈ 0.341 µM)

CC[C@H]1OC(=O)[C@H](C)[C@@H](OC2CC(C)(OC)C(O)C(C)O2)[C@H](C)[C@@H](OC2OC(C)CC(N(C)C)C2O)[C@](C)(O)C[C@@H](C)/C(=N\O)[C@H](C)[C@@H](O)[C@]1(C)O (some centres not stated)
MIC (Haemophilus influenzae [1]): 0.5 µg/mL (≈ 0.668 µM)
MIC (Streptococcus pneumoniae [14]): 0.008 µg/mL (≈ 0.0107 µM)
MIC (Staphylococcus aureus [2]): 0.25 µg/mL (≈ 0.334 µM)
MIC (Enterococcus faecalis [3]): 0.06 µg/mL (≈ 0.0801 µM)
MIC (Streptococcus pyogenes [4]): 0.008 µg/mL (≈ 0.0107 µM)
MIC [5]: 0.06 µg/mL (≈ 0.0801 µM)

CC[C@H]1OC(=O)[C@H](C)[C@@H](OC2CC(C)(OC)C(O)C(C)O2)[C@H](C)[C@@H](OC2OC(C)CC(N(C)C)C2O)[C@](C)(O)C[C@@H](C)[C@H]2[C@H](C)[C@@H](OCN2C(C)CCCN(CC)CC)[C@]1(C)O (some centres not stated)
MIC (Haemophilus influenzae [1]): 8 µg/mL (≈ 9.01 µM)
MIC (Streptococcus pneumoniae [12]): 0.5 µg/mL (≈ 0.563 µM)
MIC (Staphylococcus aureus [2]): 8 µg/mL (≈ 9.01 µM)
MIC (Enterococcus faecalis [13]): 2 µg/mL (≈ 2.25 µM)
MIC (Streptococcus pyogenes [4]): 0.5 µg/mL (≈ 0.563 µM)
MIC [5]: 8 µg/mL (≈ 9.01 µM)

CC[C@H]1OC(=O)[C@H](C)[C@@H](OC2CC(C)(OC)C(O)C(C)O2)[C@H](C)[C@@H](OC2OC(C)CC(N(C)C)C2O)[C@](C)(O)C[C@@H](C)[C@H](NCc2ccccc2)[C@H](C)[C@@H](O)[C@]1(C)O (some centres not stated)
MIC (Haemophilus influenzae [1]): 2 µg/mL (≈ 2.42 µM)
ED50 (Staphylococcus aureus [7]): > 50 mg/kg
ED50 (Streptococcus pneumoniae [8]): 11 mg/kg
ED50 (Streptococcus pyogenes [9]): 9 mg/kg
MIC (Streptococcus pneumoniae [12]): 0.015 µg/mL (≈ 0.0182 µM)
MIC (Staphylococcus aureus [2]): 0.5 µg/mL (≈ 0.606 µM)
MIC (Enterococcus faecalis [13]): 0.25 µg/mL (≈ 0.303 µM)
MIC (Streptococcus pyogenes [4]): 0.06 µg/mL (≈ 0.0727 µM)
MIC [5]: 0.5 µg/mL (≈ 0.606 µM)

CC[C@H]1OC(=O)[C@H](C)[C@@H](OC2CC(C)(OC)C(O)C(C)O2)[C@H](C)[C@@H](OC2OC(C)CC(N(C)C)C2O)[C@](C)(O)C[C@@H](C)[C@H](NCCOC)[C@H](C)[C@@H](O)[C@]1(C)O (some centres not stated)
MIC (Haemophilus influenzae [6]): 1 µg/mL (≈ 1.26 µM)
MIC (Haemophilus influenzae [1]): 1 µg/mL (≈ 1.26 µM)
ED50 (Mus musculus [15]): 1.7 mg/kg
ED50 (Mus musculus [16]): 2.1 mg/kg
ED50 (Mus musculus [17]): 16 mg/kg
ED50 (Mus musculus [18]): 16 mg/kg
ED50 (Mus musculus [19]): 2 mg/kg
ED50 (Mus musculus [20]): 2.5 mg/kg
ED50 (Mus musculus [21]): 2 mg/kg
ED50 (Mus musculus [22]): 3.3 mg/kg
ED50 (Staphylococcus aureus [7]): 35 mg/kg
ED50 (Streptococcus pneumoniae [8]): 19 mg/kg
ED50 (Streptococcus pyogenes [9]): 16 mg/kg
ED50 (Mus musculus [23]): 44 mg/kg
ED50 (Mus musculus [24]): 25 mg/kg
ED50 (Mus musculus [25]): 19 mg/kg
MIC (Streptococcus pneumoniae [14]): 0.015 µg/mL (≈ 0.0189 µM)
MIC (Staphylococcus aureus [2]): 0.5 µg/mL (≈ 0.63 µM)
MIC (Streptococcus pyogenes [4]): 0.12 µg/mL (≈ 0.151 µM)
MIC [5]: 0.25 µg/mL (≈ 0.315 µM)
ED50 (Mus musculus [26]): 35 mg/kg

CC[C@H]1OC(=O)[C@H](C)[C@@H](OC2CC(C)(OC)C(O)C(C)O2)[C@H](C)[C@@H](OC2OC(C)CC(N(C)C)C2O)[C@](C)(O)C[C@@H](C)[C@H](NCCCCN)[C@H](C)[C@@H](O)[C@]1(C)O (some centres not stated)
MIC (Haemophilus influenzae [1]): 64 µg/mL (≈ 79.4 µM)
MIC (Streptococcus pneumoniae [14]): 4 µg/mL (≈ 4.96 µM)
MIC (Staphylococcus aureus [2]): 4 µg/mL (≈ 4.96 µM)
MIC (Enterococcus faecalis [3]): 8 µg/mL (≈ 9.92 µM)
MIC (Streptococcus pyogenes [4]): 0.12 µg/mL (≈ 0.149 µM)
MIC [5]: 4 µg/mL (≈ 4.96 µM)
